In ChEMBL document CHEMBL4732237, “Discovery of 4-alkoxy-2-aryl-6,7-dimethoxyquinolines as a new class of topoisomerase I inhibitors endowed with potent in vitro anticancer activity” (2021):

Key:
Format in all cases: functional
TK-10 [1] = assay: Growth inhibition of human TK-10 cells at 10 uM incubated for 48 hrs by sulforhodamine B assay relative to control; settings: read-out: GI
In short: (§1)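 NCI one-dose screen across a 59-line panel. Cells were grown in RPMI 1640 with 5% FBS and 2 mM L-glutamine, plated and pre-incubated 24 h, then exposed to drug for 48 h at 37 °C, 5% CO2. Adherent cells were fixed with cold TCA (10% final), stained with 0.4% SRB in 1% acetic acid and read at 515 nm. Result is percent growth relative to no-drug control and time-zero cell count.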

SK-MEL-5 [2] = assay: Growth inhibition of human SK-MEL-5 cells incubated for 48 hrs by sulforhodamine B assay
In short: (§2)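 NCI five-dose screen (0.01–100 µM; five concentrations plus control). Cells grown in RPMI 1640/5% FBS/2 mM L-glutamine and preincubated 24 h, with time-zero plates TCA-fixed. Drug exposure 48 h at 37 °C, followed by SRB protein staining and reading at 515 nm. GI50 is the concentration at [(Ti-Tz)/(C-Tz)]×100 = 50.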

EKVX [3] = assay: Growth inhibition of human EKVX cells incubated for 48 hrs by sulforhodamine B assay
In short: (§3)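 NCI five-dose screen covering 0.01–100 µM, prepared as 10-fold or ½-log dilutions from DMSO stock. Cells in RPMI 1640 with 5% FBS were exposed for 48 h at 37 °C after 24 h preincubation. Adherent cells were fixed with TCA (final 10%) and suspension cells were settled before fixing. Stain was SRB, read at 515 nm. GI50 = 50% reduction in net protein increase versus control, with Tz taken at drug addition.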

NCI-H226 = assay: Growth inhibition of human NCI-H226 cells incubated for 48 hrs by sulforhodamine B assay; in short: as §2
RXF 393 [4] = assay: Growth inhibition of human RXF 393 cells at 10 uM incubated for 48 hrs by sulforhodamine B assay relative to control; settings: read-out: GI
In short: (§4)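 NCI one-dose screen. Cells grown in RPMI 1640 with 5% FBS and 2 mM L-glutamine, plated and incubated 24 h at 37 °C, 5% CO2. DMSO-dissolved drug added, then 48 h further incubation. Adherent cells fixed with cold TCA, suspension cells fixed after settling. Stained with 0.4% SRB, absorbance read at 515 nm. Reported as percent growth relative to no-drug control and time-zero cell number.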

SF-295 = assay: Growth inhibition of human SF-295 cells incubated for 48 hrs by sulforhodamine B assay; in short: as §2
MDA-MB-435 = assay: Growth inhibition of human MDA-MB-435 cells incubated for 48 hrs by sulforhodamine B assay; in short: as §3
MCF7 = assay: Growth inhibition of human MCF7 cells incubated for 48 hrs by sulforhodamine B assay; in short: as §3
CAKI-1 = assay: Growth inhibition of human CAKI-1 cells incubated for 48 hrs by sulforhodamine B assay; in short: as §3
HCT-15 = assay: Growth inhibition of human HCT-15 cells incubated for 48 hrs by sulforhodamine B assay; in short: as §3
OVCAR-8 [5] = assay: Growth inhibition of human OVCAR-8 cells incubated for 48 hrs by sulforhodamine B assay; in short: as §2
SNB-19 = assay: Growth inhibition of human SNB-19 cells incubated for 48 hrs by sulforhodamine B assay; in short: as §2
SW-620 = assay: Growth inhibition of human SW-620 cells at 10 uM incubated for 48 hrs by sulforhodamine B assay relative to control; settings: read-out: GI; in short: as §1
EKVX [6] = assay: Growth inhibition of human EKVX cells at 10 uM incubated for 48 hrs by sulforhodamine B assay relative to control; settings: read-out: GI
In short: (§5)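 NCI-60 single-dose screen. Cells were grown in RPMI 1640 with 5% FBS and 2 mM L-glutamine and plated 24 h before drug addition. Compound was added at one concentration in DMSO-derived medium and incubated for 48 h at 37 °C in 5% CO2. Read-out was SRB protein stain at 515 nm. Result is percent growth versus the no-drug control and the time-zero cell count; values below 0 indicate lethality.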

TK-10 [7] = assay: Growth inhibition of human TK-10 cells incubated for 48 hrs by sulforhodamine B assay
In short: (§6)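 NCI five-dose assay, with drug stocks in DMSO diluted in medium to five concentrations (10-fold or ½-log series). Cells in RPMI 1640/5% FBS were pre-incubated 24 h, and time-zero plates were TCA-fixed at drug addition. After 48 h at 37 °C, cells were TCA-fixed, SRB-stained and read at 515 nm. GI50 is from [(Ti-Tz)/(C-Tz)]×100 = 50, TGI from Ti = Tz, and LC50 from [(Ti-Tz)/Tz]×100 = -50.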

OVCAR-8 [8] = assay: Growth inhibition of human OVCAR-8 cells at 10 uM incubated for 48 hrs by sulforhodamine B assay relative to control; settings: read-out: GI; in short: as §4
UO-31 = assay: Growth inhibition of human UO-31 cells incubated for 48 hrs by sulforhodamine B assay; in short: as §6
M14 = assay: Growth inhibition of human M14 cells incubated for 48 hrs by sulforhodamine B assay; in short: as §3
SK-MEL-2 = assay: Growth inhibition of human SK-MEL-2 cells incubated for 48 hrs by sulforhodamine B assay; in short: as §2
KM12 = assay: Growth inhibition of human KM12 cells at 10 uM incubated for 48 hrs by sulforhodamine B assay relative to control; settings: read-out: GI; in short: as §5
U-251 = assay: Growth inhibition of human U-251 cells at 10 uM incubated for 48 hrs by sulforhodamine B assay relative to control; settings: read-out: GI; in short: as §1
RXF 393 [9] = assay: Growth inhibition of human RXF 393 cells incubated for 48 hrs by sulforhodamine B assay; in short: as §2
UACC-257 = assay: Growth inhibition of human UACC-257 cells at 10 uM incubated for 48 hrs by sulforhodamine B assay relative to control; settings: read-out: GI; in short: as §1
LOX IMVI = assay: Growth inhibition of human LOX IMVI cells incubated for 48 hrs by sulforhodamine B assay; in short: as §3
SF-539 = assay: Growth inhibition of human SF-539 cells at 10 uM incubated for 48 hrs by sulforhodamine B assay relative to control; settings: read-out: GI; in short: as §4
A498 = assay: Growth inhibition of human A498 cells incubated for 48 hrs by sulforhodamine B assay; in short: as §6
NCI-H460 [10] = assay: Growth inhibition of human NCI-H460 cells at 10 uM incubated for 48 hrs by sulforhodamine B assay relative to control; settings: read-out: GI; in short: as §4
Hs-578T = assay: Growth inhibition of human HS-578T cells incubated for 48 hrs by sulforhodamine B assay; in short: as §3
SNB-75 = assay: Growth inhibition of human SNB-75 cells incubated for 48 hrs by sulforhodamine B assay; in short: as §2
MDA-MB-468 = assay: Growth inhibition of human MDA-MB-468 cells at 10 uM incubated for 48 hrs by sulforhodamine B assay relative to control; settings: read-out: GI; in short: as §5
SR = assay: Growth inhibition of human SR cells at 10 uM incubated for 48 hrs by sulforhodamine B assay relative to control; settings: read-out: GI; in short: as §4
NCI-H460 [11] = assay: Growth inhibition of human NCI-H460 cells incubated for 48 hrs by sulforhodamine B assay; in short: as §2
SK-MEL-5 [12] = assay: Growth inhibition of human SK-MEL-5 cells at 10 uM incubated for 48 hrs by sulforhodamine B assay relative to control; settings: read-out: GI; in short: as §4
DU-145 = assay: Growth inhibition of human DU-145 cells incubated for 48 hrs by sulforhodamine B assay; in short: as §3

COc1cc2nc(-c3ccc(Cl)cc3)cc(OCCCN3CCC(O)CC3)c2cc1OC
inhibition of growth at 10 µM (TK-10 [1]): 62% | GI50 (SK-MEL-5 [2]): 1270 nM | GI50 (EKVX [3]): 1330 nM | GI50 (NCI-H226): 1390 nM | inhibition of growth at 10 µM (RXF 393 [4]): 62% | GI50 (SF-295): 1660 nM | GI50 (MDA-MB-435): 2050 nM | GI50 (MCF7): 1600 nM | GI50 (CAKI-1): 416 nM | GI50 (HCT-15): 763 nM | GI50 (OVCAR-8 [5]): 2000 nM | GI50 (SNB-19): 3190 nM | inhibition of growth at 10 µM (SW-620): 62% | inhibition of growth at 10 µM (EKVX [6]): 62% | GI50 (TK-10 [7]): 2140 nM | inhibition of growth at 10 µM (OVCAR-8 [8]): 62% | GI50 (UO-31): 1720 nM | GI50 (M14): 591 nM | GI50 (SK-MEL-2): 2070 nM | inhibition of growth at 10 µM (KM12): 62% | inhibition of growth at 10 µM (U-251): 62% | GI50 (RXF 393 [9]): 1220 nM | inhibition of growth at 10 µM (UACC-257): 62% | GI50 (LOX IMVI): 227 nM | TGI (LOX IMVI): 589 nM | inhibition of growth at 10 µM (SF-539): 62% | GI50 (A498): 1520 nM | inhibition of growth at 10 µM (NCI-H460 [10]): 62% | GI50 (Hs-578T): 1910 nM | GI50 (SNB-75): 1760 nM | inhibition of growth at 10 µM (MDA-MB-468): 62% | inhibition of growth at 10 µM (SR): 62% | GI50 (NCI-H460 [11]): 955 nM | inhibition of growth at 10 µM (SK-MEL-5 [12]): 62% | GI50 (DU-145): 2780 nM
